“And” between values parts separate entries of the source, which are not always exact repeats. Equal entries are not always repeated.
Key:
Mus musculus [1] = assay: Antidepressant potential was assessed by the potentiation of yohimbine-induced toxicity in mice by intraperitoneal administration; assay type: functional
How it was run: (§1)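 Male NMRI mice (SPF-71, KF), 20-30 g, were randomized into groups of 10. Compounds were dissolved in 1% methylcellulose, dosed at 10 mL/kg, and given ip 30 min before yohimbine hydrochloride (20 mg/kg sc). Deaths were counted after 18 h. ED50 was the dose at which 50% of animals died.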

Mus musculus [2] = assay: Antidepressant potential was assessed by the potentiation of yohimbine-induced toxicity in mice by intraperitoneal administration; Inactive; assay type: functional; conditions: ip; how it was run: as §1
Mus musculus [3] = assay: (§2) Lethal dose (toxicity) was determined by intraperitoneal administration in mice; assay type: organism-based; conditions: in vivo, ip
How it was run: (§3)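 Male NMRI mice (SPF-71, KF), 20-30 g, randomly assigned to groups of 10. Compounds were dissolved in 1% methylcellulose and given intraperitoneally at 10 mL/kg body weight.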

Mus musculus [4] = assay: Antidepressant potential was assessed by the prevention of tetrabenazine-induced ptosis in mice by intraperitoneal administration; assay type: functional
How it was run: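 Male NMRI mice (SPF-71, KF), 20-30 g, randomly assigned to groups of 10. Compounds dissolved in 1% methylcellulose and given ip at 10 mL/kg body weight. Ptosis procedure follows an earlier cited method.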

Rattus norvegicus [5] = species on record: Rattus norvegicus; assay: In vitro inhibition of [14C]norepinephrine uptake into rat hypothalamus; assay type: functional, organism-based
Rattus norvegicus [6] = species on record: Rattus norvegicus; assay: In vitro inhibition of [3H]dopamine uptake into rat corpus striatum; assay type: functional, organism-based
Mus musculus [7] = assay: Antidepressant potential was assessed by the prevention of tetrabenazine-induced ptosis in mice by intraperitoneal administration; Inactive; assay type: functional; conditions: ip
[8] = as §2; assay type: organism-based; conditions: mouse, in vivo, ip; how it was run: as §3
Rattus norvegicus [9] = species on record: Rattus norvegicus; assay: In vitro inhibition of [3H]5-HT uptake into rat whole brain; assay type: functional, organism-based
Mus musculus [10] = assay: Antidepressant potential was assessed by the potentiation of yohimbine-induced toxicity in mice by intraperitoneal administration.; assay type: functional; how it was run: as §1
Mus musculus [11] = assay: (§4) Lethal dose (toxicity) was determined by intraperitoneal administration in mice.; assay type: organism-based; conditions: in vivo, ip; how it was run: as §3
[12] = as §4; assay type: organism-based; conditions: mouse, in vivo, ip; how it was run: as §3
Mus musculus [13] = assay: Antidepressant potential was assessed by the prevention of tetrabenazine-induced ptosis in mice by intraperitoneal administration.; assay type: functional
[14] = Mus musculus, ip, read-out: ED50

For CN1CCC[C@@H]2[C@@H](c3ccccc3)c3ccccc3[C@@H]21, which ED50 (Mus musculus [1]) is on record?
Its ED50 is 0.86 mg/kg.

What about the ED50 (Mus musculus [2]) of the same compound?
Its ED50 is 5 mg/kg.

What about the LD50 (Mus musculus [3]) of the same compound?
Its LD50 is 72 mg/kg and 91 mg/kg.

And the ED50 (Mus musculus [4])?
Its ED50 is 0.37 mg/kg.

And the IC50 (Rattus norvegicus [5])?
Its IC50 is 0.5 µM and 0.06 µM.

What about the IC50 (Rattus norvegicus [6]) of the same compound?
Its IC50 is 0.3 µM.

What about the ED50 (Mus musculus [7]) of the same compound?
The ED50 was 10 mg/kg.

With CN1CCC[C@@H]2[C@@H](c3ccccc3)c3ccccc3[C@@H]21 (racemic) as the compound, how does the ED50 (Mus musculus [1]; [14]) read?
The ED50 was 1.3 mg/kg.

And the LD50 [8]?
Its LD50 is 46.7 mg/kg.

And the ED50 (Mus musculus [4]; [14])?
The ED50 was 0.4 mg/kg.

And the IC50 (Rattus norvegicus [5])?
Its IC50 is 0.12 µM.

What about the IC50 (Rattus norvegicus [6]) of the same compound?
The IC50 was 0.1 µM.

What about the IC50 (Rattus norvegicus [9]) of the same compound?
The IC50 was 10 µM.

Which results are given for CN1Cc2c(N)cccc2C(c2ccccc2)C1 (stereo in doubt; (+)) [NOMIFENSINE]?
ED50 (Mus musculus [10]): 0.55 mg/kg; LD50 (Mus musculus [11]): 49.5 mg/kg

What does the source list for Nc1ccc([C@H]2c3ccccc3[C@@H]3NCCC[C@H]23)cc1?
LD50 [8]: 78 mg/kg; ED50 (Mus musculus [10]): 0.07 mg/kg and 0.15 mg/kg; IC50 (Rattus norvegicus [5]): 0.005 µM and 0.015 µM; IC50 (Rattus norvegicus [6]): 0.02 µM and 0.05 µM; IC50 (Rattus norvegicus [9]; Rattus norvegicus, 1 h): > 10 µM; LD50 [12]: 43 mg/kg

Which ED50 (Mus musculus [10]) does the source give for CN1Cc2c(N)cccc2C(c2ccccc2)C1 (stereo in doubt; (-)) [NOMIFENSINE] here?
Its ED50 is 20.2 mg/kg.

And the LD50 (Mus musculus [11])?
The LD50 was 170 mg/kg.

Which ED50 (Mus musculus [10]) does the source give for Nc1ccc([C@H]2c3ccccc3[C@@H]3NCCC[C@H]23)cc1 (racemic) here?
Its ED50 is 0.06 mg/kg.

And the IC50 (Rattus norvegicus [5])?
The IC50 was 0.018 µM.

What about the IC50 (Rattus norvegicus [6]) of the same compound?
The IC50 was 0.044 µM.

And the LD50 (Mus musculus [11])?
The LD50 was 37 mg/kg.

And the ED50 (Mus musculus [13])?
Its ED50 is 0.044 mg/kg.

Which results are given for CCCN1CCC[C@@H]2[C@@H](c3ccccc3)c3ccccc3[C@@H]21 (racemic)?
ED50 (Mus musculus [1]): 3.5 mg/kg; LD50 (Mus musculus [3]): 57 mg/kg; ED50 (Mus musculus [4]): 0.8 mg/kg; IC50 (Rattus norvegicus [5]): 0.41 µM; IC50 (Rattus norvegicus [6]): 0.11 µM; IC50 (Rattus norvegicus [9]): > 10 µM

With CCCN1CCC[C@@H]2[C@@H](c3ccccc3)c3ccccc3[C@@H]21 as the compound, how does the ED50 (Mus musculus [1]) read?
The ED50 was 1.2 mg/kg.

What about the ED50 (Mus musculus [2]) of the same compound?
Its ED50 is 5 mg/kg.

What about the LD50 (Mus musculus [3]) of the same compound?
Its LD50 is 35 mg/kg.

What about the LD50 [8] of the same compound?
Its LD50 is 39 mg/kg.

What about the ED50 (Mus musculus [4]; [14]) of the same compound?
Its ED50 is 0.4 mg/kg.

And the IC50 (Rattus norvegicus [5])?
The IC50 was 0.036 µM and 0.2 µM.

What about the IC50 (Rattus norvegicus [6]) of the same compound?
Its IC50 is 0.04 µM and 0.2 µM.

And the IC50 (Rattus norvegicus [9])?
The IC50 was over 10 µM.

What about the ED50 (Mus musculus [7]) of the same compound?
The ED50 was 5 mg/kg.

With CN1Cc2c(N)cccc2C(c2ccccc2)C1 (racemic) [NOMIFENSINE] as the compound, how does the ED50 (Mus musculus [10]) read?
The ED50 was 1.1 mg/kg.

And the LD50 (Mus musculus [11])?
The LD50 was 141 mg/kg.
